Activity calls are given as the source filed them. The calls are words filed in the database; no cut-off is given here.
Tests used:
[1] = target: T1, Dopamine beta-hydroxylase (Bos taurus) (UniProt P15101); assay: Kinact value is determined from a plot of log(percent enzyme activity remaining) vs times
T1 sequence (whole entry): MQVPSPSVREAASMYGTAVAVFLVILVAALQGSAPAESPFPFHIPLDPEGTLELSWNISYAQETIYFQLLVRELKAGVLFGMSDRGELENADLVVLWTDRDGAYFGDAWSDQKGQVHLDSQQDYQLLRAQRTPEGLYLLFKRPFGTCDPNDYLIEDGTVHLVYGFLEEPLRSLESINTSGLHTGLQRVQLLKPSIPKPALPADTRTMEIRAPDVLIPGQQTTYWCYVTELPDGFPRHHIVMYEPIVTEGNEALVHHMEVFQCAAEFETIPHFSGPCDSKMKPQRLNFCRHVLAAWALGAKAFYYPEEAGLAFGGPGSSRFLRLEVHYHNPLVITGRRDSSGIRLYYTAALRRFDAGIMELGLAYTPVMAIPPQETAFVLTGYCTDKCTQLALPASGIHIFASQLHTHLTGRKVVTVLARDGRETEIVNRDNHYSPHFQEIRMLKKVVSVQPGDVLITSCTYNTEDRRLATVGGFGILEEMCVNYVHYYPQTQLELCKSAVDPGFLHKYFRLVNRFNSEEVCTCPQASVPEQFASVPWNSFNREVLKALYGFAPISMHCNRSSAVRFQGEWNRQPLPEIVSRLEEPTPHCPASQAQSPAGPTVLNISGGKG
Outline: (§1)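 Homogeneous bovine DBH (specific activity 30-42 units/mg at pH 5.0) was used in 50 mM sodium acetate at pH 5.0 and ionic strength 0.2, with 1 mg/mL catalase, 10 μM Cu²⁺ and 10 mM ascorbic acid at 37 °C. O₂ was held at 0.24 mM, so kinact values are apparent. kinact(observed) came from log % activity remaining vs time. KI and kinact came from 1/kinact(obs) vs 1/[inhibitor] plots using at least four inhibitor concentrations. Values are mean ± SEM.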

[2] = target: T2, Dopamine beta-hydroxylase (Bos taurus, UniProt P15101); assay: KI value was determined from plots of 1/kinact(observed) vs 1/[inhibitor]; outline: as §1
T2 sequence (P15101 whole entry): T1 sequence (whole entry)

[3] = target: T2, Dopamine beta-hydroxylase; assay: KI value was determined from plots of 1/kinact(observed) vs 1/[inhibitor]; e denotes 'Minimal time dependent inactivation'; outline: as §1
[4] = target: T1, Dopamine beta-hydroxylase (Bos taurus); assay: Kis value for the affinity towards homogenous bovine dopamine beta-hydroxylase (DBH)
Outline: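 Competitive inhibition constant was measured against tyramine substrate without fumarate, using homogeneous bovine DBH (30-42 units/mg at pH 5.0). Conditions were pH 5.0, ionic strength 0.2, 50 mM sodium acetate, 1 mg/mL catalase, 10 μM Cu²⁺, 10 mM ascorbate and 37 °C. Kis was obtained by kinetic fitting and is reported as mean ± SEM.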

[5] = target: T1, Dopamine beta-hydroxylase (Bos taurus); assay: Kinact value is determined from a plot of log(percent enzyme activity remaining) vs times; e denotes 'Minimal time dependent inactivation'; outline: as §1
[6] = target: T2, Dopamine beta-hydroxylase; assay: KI value was determined from plots of 1/kinact(observed) vs 1/[inhibitor]; Apparent values at pH 5.0, 0.24 mM O2
[7] = target: T1, Dopamine beta-hydroxylase (Bos taurus); assay: Kinact value is determined from a plot of log(percent enzyme activity remaining) vs times; Apparent values at pH 5.0, 0.24 mM O2

SMILES: Oc1ccc(CC2CC2)cc1
- K inact [1]: 1.8 min⁻¹
- Ki [2]: 12000 µM

SMILES: C#CC(CN)c1ccccc1 (centres undefined)
- Ki [3]: Inactive
- Kis [4]: 160 µM
- K inact [5]: inactive

SMILES: C#CC(CN)c1ccc(O)cc1 (single isomer, unassigned; (-)) [listing 1 of 2 here]
- K inact [1]: 0.184 min⁻¹
- Kis [4]: 33.9 µM

SMILES: C#CC(CN)c1ccc(O)cc1 (stereo in doubt; (+\-)3) [listing 1 of 2 here]
- K inact [1]: 0.023 min⁻¹
- Kis [4]: 13.6 µM

SMILES: C=CC(CN)c1cccc(O)c1 (centres undefined)
- Ki [3]: Inactive
- Kis [4]: 1270 µM
- K inact [5]: inactive

SMILES: C=CC(CN)c1ccccc1 (centres undefined)
- Ki [3]: Inactive
- Kis [4]: 670 µM
- K inact [5]: inactive

SMILES: C=CC(CN)c1ccc(O)cc1 (centres undefined)
- Ki [3]: Inactive
- Kis [4]: 82 µM
- K inact [5]: inactive

SMILES: C#CC(CN)c1ccc(O)cc1 (stereo in doubt; (+\-)3) [listing 2 of 2 here]
- Ki [2]: 15.7 µM

SMILES: C#CC(CN)c1ccc(O)cc1 (stereo in doubt; (+)3) [listing 1 of 2 here]
- Kis [4]: 7.9 µM
- K inact [5]: inactive

SMILES: C#CC(CN)c1ccc(O)cc1 (single isomer, unassigned; (-)) [listing 2 of 2 here]
- Ki [2]: 57 µM

SMILES: C=C(CN)c1cccs1
- K inact [1]: 0.124 min⁻¹

SMILES: C#CC(CN)c1cccc(O)c1 (centres undefined)
- Ki [3]: Inactive
- Kis [4]: 190 µM
- K inact [5]: inactive

SMILES: C#CC(CN)c1ccc(O)cc1 (stereo in doubt; (+)3) [listing 2 of 2 here]
- Ki [3]: Inactive

SMILES: C=C(CN)c1ccc(O)cc1
- Ki [6]: 520 µM
- K inact [7]: 0.81 min⁻¹

From ChEMBL document CHEMBL1124234, “Beta-substituted phenethylamines as high-affinity mechanism-based inhibitors of dopamine beta-hydroxylase” (J Med Chem, 1988)
